Data published in ChEMBL document CHEMBL2086311, “UDP made a highly promising stable, potent, and selective P2Y6-receptor agonist upon introduction of a boranophosphate moiety” (Bioorg Med Chem, 2012).
pEC50: −log10 of the molar value. Activity calls are given as the source filed them. The calls are words filed in the database; no cut-off is given here.

How the values were obtained:
[1] = biological target: P2Y purinoceptor 2 (Homo sapiens) (UniProt P41231); assay: Agonist activity at human GFP-tagged P2Y2 receptor expressed in human 1321N1 cells assessed as intracellular calcium mobilization up to 100 uM by fura2/AM-based fluorescence spectrophotometry; assay type: functional, cell-based
Chain of P2Y purinoceptor 2 (Homo sapiens) (P41231 whole entry, the tested form may be a part): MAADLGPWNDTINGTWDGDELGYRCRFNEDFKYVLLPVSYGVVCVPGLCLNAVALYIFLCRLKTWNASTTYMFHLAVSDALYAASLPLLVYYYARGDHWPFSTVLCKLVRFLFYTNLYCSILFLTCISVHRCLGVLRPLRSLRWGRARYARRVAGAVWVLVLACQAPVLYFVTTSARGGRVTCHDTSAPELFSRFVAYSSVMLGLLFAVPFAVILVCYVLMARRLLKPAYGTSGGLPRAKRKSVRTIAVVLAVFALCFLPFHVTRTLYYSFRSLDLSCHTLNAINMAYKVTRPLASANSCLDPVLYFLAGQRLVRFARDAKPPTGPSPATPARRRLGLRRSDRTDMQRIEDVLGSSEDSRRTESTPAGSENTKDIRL
In short: (§1)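 Human P2Y2, P2Y4 or P2Y6 receptors with GFP fusion, stably expressed in 1321N1 astrocytoma cells (no endogenous P2X/P2Y), selected with 0.5 mg/mL G418. Cells on coverslips at ~80% density were loaded with 2 µM fura 2/AM plus 0.02% pluronic acid in Na-HBS pH 7.4 for 30 min at 37 °C. Nucleotide was superfused at 37 °C, usually 10^-8 to ≥10^-5 M, sometimes to 10^-4 M. Read-out was 340/380 nm excitation ratio at 510 nm emission. Values are mean maximal amplitude ± SE.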

P2Y purinoceptor 6 [2] = biological target: T1, P2Y purinoceptor 6 (Homo sapiens, UniProt Q15077); assay: Agonist activity at human GFP-tagged P2Y6 receptor expressed in human 1321N1 cells assessed as intracellular calcium mobilization by fura2/AM-based fluorescence spectrophotometry; assay type: functional, cell-based; in short: as §1
T1 sequence (Q15077 whole entry): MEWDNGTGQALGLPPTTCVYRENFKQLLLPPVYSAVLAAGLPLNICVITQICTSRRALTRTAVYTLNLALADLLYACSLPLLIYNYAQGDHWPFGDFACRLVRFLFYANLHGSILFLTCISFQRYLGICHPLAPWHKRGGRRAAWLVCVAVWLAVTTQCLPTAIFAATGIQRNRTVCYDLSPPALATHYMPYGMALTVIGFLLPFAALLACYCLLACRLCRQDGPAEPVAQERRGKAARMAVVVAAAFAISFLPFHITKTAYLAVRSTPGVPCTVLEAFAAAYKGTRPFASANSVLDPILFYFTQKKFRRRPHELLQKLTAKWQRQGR

P2Y purinoceptor 4 [3] = biological target: T2, P2Y purinoceptor 4 (Homo sapiens, UniProt P51582); assay: Agonist activity at human GFP-tagged P2Y4 receptor expressed in human 1321N1 cells assessed as intracellular calcium mobilization up to 100 uM by fura2/AM-based fluorescence spectrophotometry; assay type: functional, cell-based; in short: as §1
T2 sequence (P51582 whole entry): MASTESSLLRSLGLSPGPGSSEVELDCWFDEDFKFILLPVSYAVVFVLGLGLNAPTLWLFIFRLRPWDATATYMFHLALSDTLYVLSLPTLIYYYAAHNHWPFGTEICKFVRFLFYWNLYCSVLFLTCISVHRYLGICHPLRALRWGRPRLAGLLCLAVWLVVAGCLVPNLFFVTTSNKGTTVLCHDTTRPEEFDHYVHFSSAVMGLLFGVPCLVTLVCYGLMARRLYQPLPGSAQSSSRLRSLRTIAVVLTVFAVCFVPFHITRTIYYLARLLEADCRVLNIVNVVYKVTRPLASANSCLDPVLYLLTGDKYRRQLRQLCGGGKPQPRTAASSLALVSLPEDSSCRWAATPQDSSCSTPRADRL

P2Y purinoceptor 6 [4] = biological target: T1, P2Y purinoceptor 6; assay: Ratio of UDP EC50 to compound EC50 for human GFP-tagged P2Y6 receptor
In short: (§2)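 Human P2Y6 receptor-GFP construct stably expressed in 1321N1 astrocytoma cells (no endogenous P2X/P2Y). Cells loaded with 2 µM fura-2/AM plus 0.02% pluronic acid in Na-HBS (pH 7.4), 30 min, 37 °C. Superfused at 37 °C with nucleotide, usually 10^-8 M to at least 10^-5 M. [Ca2+]i read as 340/380 nm excitation ratio, emission 510 nm. EC50 from concentration–response curves.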

[5] = Agonist activity at P2Y6 receptor in New Zealand White rabbit osteoclasts assessed as intracellular calcium mobilization by fura2-based microfluorimetric technique; assay type: functional, cell-based; details: Oryctolagus cuniculus
P2Y purinoceptor 4 [6] = biological target: T2, P2Y purinoceptor 4; assay: Agonist activity at human GFP-tagged P2Y4 receptor expressed in human 1321N1 cells assessed as intracellular calcium mobilization by fura2/AM-based fluorescence spectrophotometry; assay type: functional, cell-based; in short: as §1
[7] = Half life in KCl/HCl buffer by 31P-NMR analysis at pH 1.4; assay type: physicochemical
In short: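 Sodium salt dissolved in KCl/HCl buffer pH 1.4 containing D2O, held at 37 °C. 31P NMR spectra taken at 15 min, 1 h or 24 h intervals, about every 24 h in multi-day runs. Hydrolysis rate taken from change in integration of one starting-material phosphate signal over time, fit to a pseudo-first-order model.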

[8] = biological target: T3, NPP3 (ectonucleotide pyrophosphatase/phosphodiesterase family member 3) (Homo sapiens, UniProt O14638); assay: Hydrolytic stability of the compound assessed as human NPP3-mediated hydrolysis after 3 hrs by HPLC analysis; assay type: ADME; details: human NPP3 enzyme, read-out: Activity
T3 sequence (O14638 whole entry): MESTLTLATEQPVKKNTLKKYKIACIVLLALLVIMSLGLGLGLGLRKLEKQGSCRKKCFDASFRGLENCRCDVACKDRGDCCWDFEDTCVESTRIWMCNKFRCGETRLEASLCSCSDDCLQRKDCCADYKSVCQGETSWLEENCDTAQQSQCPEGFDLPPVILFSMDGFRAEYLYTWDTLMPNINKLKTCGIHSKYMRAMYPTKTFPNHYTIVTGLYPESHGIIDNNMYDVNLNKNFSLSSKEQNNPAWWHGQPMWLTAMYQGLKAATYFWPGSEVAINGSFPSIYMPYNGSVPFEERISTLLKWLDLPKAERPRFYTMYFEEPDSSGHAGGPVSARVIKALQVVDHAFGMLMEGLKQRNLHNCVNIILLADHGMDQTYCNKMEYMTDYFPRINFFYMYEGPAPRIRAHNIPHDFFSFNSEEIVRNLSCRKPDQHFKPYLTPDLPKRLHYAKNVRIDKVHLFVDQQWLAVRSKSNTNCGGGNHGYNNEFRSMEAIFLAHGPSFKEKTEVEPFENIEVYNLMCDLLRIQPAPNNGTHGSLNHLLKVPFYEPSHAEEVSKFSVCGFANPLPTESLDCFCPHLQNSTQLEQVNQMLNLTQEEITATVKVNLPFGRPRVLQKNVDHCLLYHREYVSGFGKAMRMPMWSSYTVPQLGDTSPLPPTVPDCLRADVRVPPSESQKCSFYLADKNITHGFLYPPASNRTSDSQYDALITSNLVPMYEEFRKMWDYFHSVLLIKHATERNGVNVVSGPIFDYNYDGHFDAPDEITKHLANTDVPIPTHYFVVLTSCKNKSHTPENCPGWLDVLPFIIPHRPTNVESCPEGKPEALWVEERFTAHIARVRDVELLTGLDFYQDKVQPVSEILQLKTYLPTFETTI
In short: (§3)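 Human NPP1 (56.15 µg) or NPP3 (57.78 µg) extract was pre-incubated 3 min at 37 °C in 1 mM CaCl2, 200 mM NaCl, 10 mM KCl, 100 mM Tris pH 8.5. Reaction was started with 4 mM compound stock and stopped after 2 h (NPP1) or 3 h (NPP3) in ice-cold 1 M perchloric acid, then neutralized with KOH. HPLC measured the nucleoside monophosphate peak area minus a no-enzyme acid control. Mean ± S.D. of two experiments.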

[9] = Half life in human serum by HPLC analysis; assay type: ADME, cell-free
In short: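 Compound (0.1 mg) incubated with human blood serum and RPMI-1640 medium at 37 °C for 0–24 h. Samples taken at 0.5–12 h intervals, heated to 80 °C for 30 min, treated with CM Sephadex and extracted with chloroform. Analysed by reverse-phase HPLC. Degradation from peak integration, corrected against a serum-free control given the same workup.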

[10] = biological target: T4, Ectonucleotide pyrophosphatase/phosphodiesterase family member 1 (Homo sapiens, UniProt P22413); assay: Hydrolytic stability of the compound assessed as human NPP1-mediated hydrolysis measuring 5-OMe-UMP formation after 2 hrs by HPLC analysis; assay type: ADME; design: scale not given: the % may be the effect or the level left; in short: as §3
T4 sequence (P22413 whole entry): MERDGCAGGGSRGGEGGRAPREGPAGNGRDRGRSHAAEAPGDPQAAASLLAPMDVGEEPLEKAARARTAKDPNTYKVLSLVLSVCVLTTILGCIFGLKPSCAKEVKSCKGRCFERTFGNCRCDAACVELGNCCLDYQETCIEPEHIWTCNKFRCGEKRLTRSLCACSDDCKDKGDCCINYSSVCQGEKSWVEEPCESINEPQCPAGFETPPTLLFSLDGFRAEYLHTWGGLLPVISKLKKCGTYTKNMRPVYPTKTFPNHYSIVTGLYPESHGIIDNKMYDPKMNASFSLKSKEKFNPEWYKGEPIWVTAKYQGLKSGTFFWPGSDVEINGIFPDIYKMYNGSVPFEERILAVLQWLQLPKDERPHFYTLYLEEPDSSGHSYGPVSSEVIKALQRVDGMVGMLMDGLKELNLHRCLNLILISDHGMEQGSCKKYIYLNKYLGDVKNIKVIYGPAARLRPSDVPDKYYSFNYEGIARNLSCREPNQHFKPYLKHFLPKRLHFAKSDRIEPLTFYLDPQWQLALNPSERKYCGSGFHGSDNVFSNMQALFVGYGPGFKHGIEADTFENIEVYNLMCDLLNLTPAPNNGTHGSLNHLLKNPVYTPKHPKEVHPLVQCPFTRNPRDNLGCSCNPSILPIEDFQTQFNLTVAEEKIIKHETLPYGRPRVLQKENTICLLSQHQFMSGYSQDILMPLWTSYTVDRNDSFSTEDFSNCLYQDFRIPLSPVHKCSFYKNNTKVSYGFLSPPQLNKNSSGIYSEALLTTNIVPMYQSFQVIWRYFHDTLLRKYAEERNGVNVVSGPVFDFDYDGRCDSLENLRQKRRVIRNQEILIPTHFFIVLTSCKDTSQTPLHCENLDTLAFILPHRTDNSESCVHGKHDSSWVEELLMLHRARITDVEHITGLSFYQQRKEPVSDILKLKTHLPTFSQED

Serum [11] = assay: Drug metabolism in human serum assessed as nucleoside 5'-monophosphate formation incubated up to 24 hrs by HPLC analysis; assay type: ADME, cell-free
In short: (§4)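 Samples held 0.1 mg compound with human blood serum (180 µL) and RPMI-1640 (540 µL) at 37 °C for 0–24 h. At each time point they were heated to 80 °C for 30 min, treated with CM Sephadex, centrifuged and chloroform-extracted. Analysis was reverse-phase HPLC on peak integrals. Degradation was taken relative to a no-serum control carried through the same workup, and half-lives came from the time course.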

Serum [12] = assay: Drug metabolism in human serum assessed as nucleoside formation incubated up to 24 hrs by HPLC analysis; assay type: ADME, cell-free; in short: as §4
P2Y purinoceptor 6 [13] = biological target: T1, P2Y purinoceptor 6; assay: Agonist activity at human P2Y6 receptor; assay type: functional; in short: as §2
[14] = biological target: T4, Ectonucleotide pyrophosphatase/phosphodiesterase family member 1; assay: Hydrolytic stability of the compound assessed as human NPP1-mediated hydrolysis measuring UMP formation after 2 hrs by HPLC analysis; assay type: ADME; design: scale not given: the % may be the effect or the level left; in short: as §3

SMILES | Activity [1] | pEC50 (P2Y purinoceptor 6 [2]) | Activity (P2Y purinoceptor 4 [3]) | also measured
COc1cn([C@@H]2O[C@H](COP(=O)(O)OP(=O)(O)OP(=O)(O)OC[C@H]3O[C@@H](n4cc(OC)c(=O)[nH]c4=O)[C@H](O)[C@@H]3O)[C@@H](O)[C@H]2O)c(=O)[nH]c1=O | inactive | < 5.00 | inactive | –
B[P@@](=O)(OC[C@H]1O[C@@H](n2cc(OC)c(=O)[nH]c2=O)[C@H](O)[C@@H]1O)OP(=O)(O)O | inactive | – | inactive | Ratio EC50 (P2Y purinoceptor 6 [4]): 19
O=c1ccn([C@@H]2O[C@H](COP(=O)(O)OP(=O)(O)OP(=O)(O)OC[C@H]3O[C@@H](n4ccc(=O)[nH]c4=O)[C@@H]4OC(Cc5ccccc5)O[C@@H]43)[C@@H](O)[C@H]2O)c(=O)[nH]1 (some centres undefined) | – | – | – | pEC50 [5]: 6.85
O=c1ccn([C@@H]2O[C@H](COP(=O)(O)OP(=O)(O)OP(=O)(O)O)[C@@H](O)[C@H]2O)c(=O)[nH]1 [URIDINE TRIPHOSPHATE] | – | – | – | pEC50 (P2Y purinoceptor 4 [6]): 6.05
B[P@](=O)(OC[C@H]1O[C@@H](n2cc(OC)c(=O)[nH]c2=O)[C@H](O)[C@@H]1O)OP(=O)(O)OP(=O)(O)OC[C@H]1O[C@@H](n2cc(OC)c(=O)[nH]c2=O)[C@H](O)[C@@H]1O | inactive | 5.66 | inactive | –
BP(=O)(OC[C@H]1O[C@@H](n2cc(OC)c(=O)[nH]c2=O)[C@H](O)[C@@H]1O)OP(=O)(O)O (some centres undefined) | – | – | – | half-life [7]: 16.9 h
B[P@](=O)(OC[C@H]1O[C@@H](n2cc(OC)c(=O)[nH]c2=O)[C@H](O)[C@@H]1O)OP(=O)(O)O | inactive | 5.37 | inactive | –
B[P@@](=O)(OC[C@H]1O[C@@H](n2cc(OC)c(=O)[nH]c2=O)[C@H](O)[C@@H]1O)OP(=O)(O)OP(=O)(O)O | inactive | 4.95 | inactive | –
COc1cn([C@@H]2O[C@H](COP(=O)(O)OP(=O)(O)O)[C@@H](O)[C@H]2O)c(=O)[nH]c1=O | – | – | – | metabolised at 3 h [8]: 36%; half-life [9]: 11.9 h; Activity [10]: 49%; Drug metabolism (Serum [11]): Active; Drug metabolism (Serum [12]): Active
O=c1ccn([C@@H]2O[C@H](COP(=O)(O)OP(=O)(O)S)[C@@H](O)[C@H]2O)c(=O)[nH]1 (some centres undefined) | – | – | – | pEC50 (P2Y purinoceptor 6 [13]): 7.55
O=c1ccn([C@@H]2O[C@H](COP(=O)(O)OP(=O)(O)O)[C@@H](O)[C@H]2O)c(=O)[nH]1 [URIDINE_DIPHOSPHATE] | – | 6.82 | – | Activity [14]: 50%; half-life [9]: 2.4 h; pEC50 (P2Y purinoceptor 6 [13]): 7.33; half-life [7]: 288 h; Drug metabolism (Serum [11]): Active; Drug metabolism (Serum [12]): Active; pEC50 [5]: 6.30
B[P@](=O)(OC[C@H]1O[C@@H](n2cc(OC)c(=O)[nH]c2=O)[C@H](O)[C@@H]1O)OP(=O)(O)OP(=O)(O)O | inactive | – | inactive | –
B[P@](=O)(OC[C@H]1O[C@@H](n2cc(OC)c(=O)[nH]c2=O)[C@H](O)[C@@H]1O)O[P@@](=O)(O)OP(=O)(O)O | – | 4.70 | – | –
BP(=O)(OP(=O)(O)OC[C@H]1O[C@@H](n2cc(OC)c(=O)[nH]c2=O)[C@H](O)[C@@H]1O)OP(=O)(O)OC[C@H]1O[C@@H](n2cc(OC)c(=O)[nH]c2=O)[C@H](O)[C@@H]1O | inactive | 6.70 | inactive | –
B[P@@](=O)(OC[C@H]1O[C@@H](n2ccc(=O)[nH]c2=O)[C@H](O)[C@@H]1O)OP(=O)(O)O | – | – | – | half-life [9]: 17 h; half-life [7]: 16.8 h
B[P@@](=O)(OC[C@H]1O[C@@H](n2cc(OC)c(=O)[nH]c2=O)[C@H](O)[C@@H]1O)OP(=O)(O)OP(=O)(O)OC[C@H]1O[C@@H](n2cc(OC)c(=O)[nH]c2=O)[C@H](O)[C@@H]1O | inactive | 7.22 | inactive | Ratio EC50 (P2Y purinoceptor 6 [4]): 2.5
